Compound activity deposited in PubChem by several laboratories.
SR-BI HDL uptake – inhibitors of SR-BI mediated HDL lipid uptake, primary screen, ldlA[mSR-BI] cells, fluorescence, single point. Scavenger receptor class B member 1 (Mus musculus), Q61009. ldlA[mSR-BI] CHO cells, DiI-HDL uptake fluorescence, 3 h. inhibition, % at 12.5 µM. actives 0.96% (n = 320,000). AID 488896, 2010;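 active = mean replicate inhibition of at least 70% and a set share of replicates each scoring 70 or more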;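 also: 0% = median of neutral control wells and 100% = median of positive control wells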
ABCB6 inh MLPCN – ABCB6 transporter inhibitors, primary screen, K562-ABCB6 cells, flow cytometry, MLPCN library. actives 0.19% (n = 360,000). fluorescence ratio to DMSO, % at 10 µM. K562-ABCB6 porphyrin accumulation, 1 h; active compounds read low. ATP-binding cassette sub-family B member 6 (Homo sapiens), Q9NP58. AID 602162, 2011;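 active = fluorescence ratio to DMSO below 75%, the collection mean minus 3 SD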;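 also: signal is porphyrin accumulated inside mitochondria; 100% equals median channel fluorescence of DMSO control wells; lower ratio means ABCB6 inhibition with less porphyrin fluorescence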
SR-BI uptake up – activators of SR-BI mediated DiI-HDL uptake, primary screen, ldlA[mSR-BI] CHO cells, DiI fluorescence; 3 h; 100 = double the neutral-control signal; activation, % at 12.5 µM; actives 0.096% (n = 320,000); AID 504775, 2011;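 active = mean replicate activation of at least 60% and every replicate at or above 60%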;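 also: 0% = median plate neutral-control signal and 100% = twice that signal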
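system = CHO ldlA[mSR-BI] cells, LDL receptor-null, SR-BI overexpressing | medium = Ham's F12 with 0.5% BSA, HEPES 25 mM, pH 7.4 | probe or stimulus = DiI-HDL 10 µg/mL | compound dosing = single-point compound dose | incubation = compound exposure 3 h, 37 °C | technique = DiI fluorescence, bottom read | read-out = cell-associated DiI fluorescence as measure of HDL uptake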
HIF activator – HIF pathway transcriptional activators, primary screen, cell-based, U2OS HRE-luciferase, luminescence; U2OS HRE-luciferase reporter; normalized: DMSO 0%, desferrioxamine 100%; activation, % at 7.5 µM (by protocol); actives 0.32% (n = 300,000); AID 1910, 2009;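 active = mean activation of at least 10% of the iron chelator positive control signal, with at least half of replicates also reaching 10%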
AHR activator – AHR activators, primary screen, cell-based, luminescence, luciferase reporter, human | Aryl hydrocarbon receptor (Homo sapiens), P35869 | AHR-responsive luciferase reporter cells | activation, % at 5 µM | actives 2.5% (n = 320,000); in the data active = activation above about 47%;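 also: 0% = vehicle wells and 100% = reference agonist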
FXN GAA850 act – FXN promoter activators, primary screen, cell-based, luciferase luminescence, HEK293 lucGAA850. HEK293 lucGAA850 FXN promoter luciferase reporter, 24 h; percent of 10 µM SAHA response. activation, % at 6 µM. actives 0.56% (n = 360,000);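 active = activation above the average of all compounds screened plus 3 SD, cutoff fixed separately per campaign, cut at about 7.5% in these data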;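 also: 0% = DMSO wells and 100% = 10 µM SAHA wells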
Starred values were filed as active, the others as inactive. An excerpt weighted towards active compounds, which were near 3.9% of everything screened.

Oc1ccc2ccccc2c1/C=N/Nc1ccccc1 was read as SR-BI HDL uptake -13, ABCB6 inh MLPCN 108, SR-BI uptake up 13, HIF activator -1, AHR activator 54* and FXN GAA850 act 0.
For O=S(=O)(Cc1ccccc1)N1CCc2ccccc2C1 the results were SR-BI HDL uptake -11, ABCB6 inh MLPCN 90, SR-BI uptake up 11, HIF activator 0, AHR activator 15 and FXN GAA850 act 0.
For CCN(CC(=O)NCc1ccc(F)cc1)C(=O)/C=C/c1ccc(S(=O)(=O)N(CC)CC)cc1 the results were SR-BI HDL uptake 76*, ABCB6 inh MLPCN 97, SR-BI uptake up -76, HIF activator 4, AHR activator 2 and FXN GAA850 act -7.
`CCNC(=O)c1cccc(NC(=O)c2cc(C3CC3)nc3c2cnn3C(C)C)c1` gave SR-BI HDL uptake 75*, ABCB6 inh MLPCN 101, SR-BI uptake up -75 and FXN GAA850 act -2.
O=C(O)c1ccccc1N/N=C\c1ccnc2ccccc12 was read as SR-BI HDL uptake -1, ABCB6 inh MLPCN 91, SR-BI uptake up 1, HIF activator 0, AHR activator 65* and FXN GAA850 act -2.
Screening COc1ccc(NC(=O)Cc2cccc(F)c2)cc1S(=O)(=O)Nc1ccccc1Cl returned SR-BI HDL uptake 45, ABCB6 inh MLPCN 89, SR-BI uptake up -45, HIF activator 0, AHR activator 1 and FXN GAA850 act 0.
For Cc1c(C(=O)NCC(c2ccco2)N(C)C)oc2c(Cl)cccc12 (centres undefined) the results were SR-BI HDL uptake 9, ABCB6 inh MLPCN 95, SR-BI uptake up -9, HIF activator 0, AHR activator 48* and FXN GAA850 act 1.
`Cc1nn(C)c(C(=O)Nc2ccc(Cl)c([N+](=O)[O-])c2)c1Cl` gave SR-BI HDL uptake 39, ABCB6 inh MLPCN 99, SR-BI uptake up -39, HIF activator 0, AHR activator 48* and FXN GAA850 act 2.
For COc1ccc(CN2C(=O)C(CC(=O)NCc3cccs3)CC(C(=O)N(C)C)=C2C)cc1 (centres undefined) the results were ABCB6 inh MLPCN 98 and FXN GAA850 act 0.
`O=C(C1CCN(S(=O)(=O)N2CCC3(CC2)OCCO3)CC1)N1CCN(Cc2ccccc2)CC1` gave SR-BI HDL uptake -24, ABCB6 inh MLPCN 98, SR-BI uptake up 24, HIF activator 0, AHR activator 0 and FXN GAA850 act 0.
Screening CCOC(=O)C1CCCN(C(=O)c2cc(-c3ccc(C)cc3)on2)C1 (centres undefined) returned SR-BI HDL uptake -1, ABCB6 inh MLPCN 90, SR-BI uptake up 1, HIF activator 0, AHR activator -3 and FXN GAA850 act -3.
For Cc1cc(C)cc(C(=O)Nc2cccnc2Cl)c1 the results were SR-BI HDL uptake 21, ABCB6 inh MLPCN 102, SR-BI uptake up -21, HIF activator -31, AHR activator 3 and FXN GAA850 act 1.
`O=C1c2ccccc2S(=O)(=O)c2cc(-c3nn[nH]n3)ccc21` gave ABCB6 inh MLPCN 100 and FXN GAA850 act 0.
`O=C(Nc1ccccc1N1CCOCC1)C1CCN(S(=O)(=O)c2ccccc2F)CC1` gave SR-BI HDL uptake -214, ABCB6 inh MLPCN 99, SR-BI uptake up 214*, HIF activator -19, AHR activator 2 and FXN GAA850 act -1.
